# Screens as filed in PubChem BioAssay.
# An excerpt weighted towards active compounds, which were near 1.3% of everything screened.
# Pf gametocyte: late stage P. falciparum gametocyte viability inhibitors, primary screen, ATP luminescence, HTS. P. falciparum stage V gametocytes, 24 h. inhibition, % at 10.9 µM. 150,000 compounds, 0.065% hits. AID 743093, 2013;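 active = inhibition above the mean plus 3 SD of compounds within the control limits, set per campaign, cut at about 38% in these data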;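 also: 0% = DMSO wells and 100% = medium only without gametocytes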
# Hsp70 act: Hsp70 transcriptional activators, primary screen, cell-based, HeLa, Hsp70 promoter luciferase, luminescence, 10 µM | HeLa Hsp70 promoter luciferase reporter; scaled: vehicle 0, proteasome-inhibitor control 100% | activation, % at 10 µM | 200,000 compounds, 0.04% hits;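 active = activation above the mean across all tested compounds plus 3 SD, cutoff set per campaign, cut at about 5.5% in these data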;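 also: 100% = MG132 at 30 µM as the positive control and 0% = DMSO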
# Wee1 degr inh: Wee1 degradation inhibitors, primary screen, cell-based, HeLa, Wee1K328M-luciferase, luminescence. HeLa Luc-Wee1K328M stability; 100% = proteasome inhibitor MG132 effect. 220,000 compounds, 1.2% hits. reporter increase, % at 5 µM;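 active = activation above the mean of all tested compounds plus 3 SD, set per screening run, cut at about 8.8% in these data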;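 also: cells exposed to compound for 20 h before luminescence read; 0% = DMSO alone and 100% = MG132 at 30 µM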
# MDM2 E3 inh: MDM2-luciferase reporter signal enhancers, primary screen, MDM2 E3 ligase inhibitor project, cell-based, luminescence, 1536-well | AID 1230, 2008 | 210,000 compounds, 0.11% hits | cell-based MDM2 ubiquitination luciferase reporter, 2 h; 0 = plate control, 100 = twice control, blank-subtracted | signal enhancement, % at 5 µM;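 active = signal enhancement of 30% or more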;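 also: luminescence tracks abundance of the self-degrading MDM2-luciferase fusion protein; higher signal means inhibition of MDM2 E3 ligase activity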
# Target sequence (Q00987 whole entry, looked up, the tested form may be a part): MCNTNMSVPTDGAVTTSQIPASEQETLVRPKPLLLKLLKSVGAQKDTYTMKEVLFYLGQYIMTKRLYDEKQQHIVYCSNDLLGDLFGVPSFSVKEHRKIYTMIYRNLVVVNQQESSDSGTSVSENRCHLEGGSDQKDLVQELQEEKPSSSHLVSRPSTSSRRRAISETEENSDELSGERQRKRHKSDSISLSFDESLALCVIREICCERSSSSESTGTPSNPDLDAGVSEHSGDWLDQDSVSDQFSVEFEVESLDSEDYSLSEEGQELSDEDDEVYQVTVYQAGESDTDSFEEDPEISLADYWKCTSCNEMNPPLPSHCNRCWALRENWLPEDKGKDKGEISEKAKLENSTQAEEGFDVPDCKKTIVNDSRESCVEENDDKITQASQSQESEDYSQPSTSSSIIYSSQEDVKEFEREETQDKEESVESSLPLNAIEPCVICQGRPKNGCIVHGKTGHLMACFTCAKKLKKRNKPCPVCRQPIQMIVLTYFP
#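 Assay system: stable mammalian line carrying autodegrading MDM2–luciferase fusion reporter; Input: 2000 cells in each well; Compound dosing: single-point 5 µM; Schedule: 2 h compound exposure at 37 °C; Signal: SteadyLite luciferase luminescence after 15 min room-temperature reagent incubation; Evaluation: % luminescence enhancement versus blank-corrected plate control mean; Benchmarks: plate controls and plate blanks.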
# * = called active by the depositor; · = no result shown.
SMILES,Pf gametocyte,Hsp70 act,Wee1 degr inh,MDM2 E3 inh
Cc1ccc(C(C)C)c(OCC(=O)N/N=C/C2CCCCC2)c1,·,0,9.2*,-24
N#Cc1c(SCc2ccccc2)sc(C(=O)c2ccccc2)c1N,-3,0,9.2*,-13
CCN1CCN(C(c2cccs2)C(C)NS(=O)(=O)c2ccccc2)CC1 (centres undefined),·,0,11*,-17
COc1ccc(-n2c(SCc3ccccn3)nc3c(c2=O)SCC3)cc1OC,-5,0,5,-7
COc1ccc(/C=N/NC(=O)c2cc(=O)[nH]c3ccccc23)cc1OC,3,0,-3,-8
Cc1cc(NC(=O)c2ccc(S(=O)(=O)N(C)C)cc2)no1,·,-1,-1,-16
COc1ccc(CNc2ccc(Br)cc2)cc1,8,0,10*,-5
COc1ccc(/C=C/CN2CCCC(C(=O)c3ccc(OC)c(F)c3)C2)cc1 (centres undefined),·,0,9.1*,-19
Cc1ccc(NC(=S)NC(C)(C)C)c([N+](=O)[O-])c1,-17,·,5,-6
CCOc1ccc(CCNC(=O)c2cccc(C#N)c2)cc1OCC,9,0,-1,-9
O=C(NCc1ccccc1)c1cccc(COc2cc(Cl)ccc2Cl)c1,-2,0,2,2
O=C(Cn1c(=S)[nH]c2ccccc2c1=O)NCCc1ccccc1,·,0,9.5*,-2
CCOc1ccc(/C=C2/SC(=S)N(C(C(=O)O)c3ccccc3)C2=O)cc1OCC (centres undefined),-51,0,17*,-6
CCOC(=O)[C@H]1[C@H]2COc3cc(OC)ccc3[C@@H]2N2C(=O)CN(C)C(=O)[C@@]12C,-1,·,·,·
S=C(NC1CCCCC1)NC1CC2C=CC1C2 (centres undefined),-30,·,9.2*,2
CC(=O)N1CC2(c3ccccc3)CN(C(C)=O)CC(c3ccccc3)(C1)C2=O,22,0,-3,-8
CC1(C)Cc2nc3sc4c(SCC(=O)NCc5ccco5)ncnc4c3cc2CO1,2,0,7,-11
CC1(C)CC(=O)c2cc(OCC(=O)O)ccc2O1,·,0,4,-9
CC(C)(C)[C@H]1COC(=O)[C@@H](Cc2ccc(F)cc2)CC/C=C/C[C@@H](CC(=O)N[C@@H](CO)Cc2ccccc2)C(=O)N1,18,·,·,·
O=C1CC(c2ccccc2)CC(O)=C1C=Nc1cccc(Cl)c1 (centres undefined),17,0,9.6*,1
O=C(Cc1ccc(Cl)cc1)Nc1ccc(NC(=O)c2cccs2)cc1,·,0,9.7*,1
O=C(c1ccccc1)c1cnc(-c2ccccc2)s1,-16,0,10*,-58
CC(C)Oc1ccc(C(=O)NC(=S)N2CCOCC2)cc1,-20,0,3,53*
N#CC1=C(N)SC(N)=C(C#N)C1c1ccc([N+](=O)[O-])cc1,-15,0,10*,·
Cc1cc(OC(=O)c2cc(F)c(F)cc2Cl)nc(C)n1,-5,0,0,-6
SMILES,Pf gametocyte,Hsp70 act,Wee1 degr inh,MDM2 E3 inh
CCCC(C)c1nnc(NC(=O)c2cc(C(=O)OC)cc([N+](=O)[O-])c2)s1 (centres undefined),·,0,2,-10
O=C(Nc1ccc(-c2csnn2)cc1)C1CC1,2,·,3,83*
O=C(Nc1nc2ccccc2c(=O)s1)c1ccco1,-6,·,10*,-15
Cc1ccc(NS(=O)(=O)c2cc(C(=O)N3CCCC3)ccc2C)cc1C,7,0,2,-28
COc1ccccc1NC(=O)c1c(N=Cc2c(O)ccc3ccccc23)cnn1C,10,·,9.0*,-10
COC(=O)c1cc(C)[nH]c2c(C)cc3nc4ccccc4c3c12,·,·,-3,-8
CCCc1cc(=O)n2[nH]c(-c3ccccc3)cc2n1,20,0,-3,-25
Cc1cc(C)nc(NC(=O)CSc2ccccn2)n1,-4,0,17*,-13
O=C1CC(c2ccccc2)CC(O)=C1C=Nc1ccc(Cl)cc1 (centres undefined),·,0,-3,-10
CCCOC(=O)C1=C(C)NC(=O)NC1c1cc2c(cc1Br)OCO2 (centres undefined),-22,·,·,·
